The text below walks through data of ChEMBL document CHEMBL3400042, “Mitotic arrest of breast cancer MDA-MB-231 cells by a halogenated thieno[3,2-d]pyrimidine” (Bioorg Med Chem Lett, 2015).

Structures are written as SMILES. Active and inactive are the calls of the source. The calls are words filed in the database; no cut-off is given here.

Test [1] has as its system MDA-MB-231. Kind of test: Cytotoxicity against human MDA-MB-231 cells after 48 hrs by MTT assay. In kind it is functional, cell-based. Conditions: MDA-MB-231, 48 h. The procedure, abridged:
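MDA-MB-231 cells exposed to a range of compound concentrations for 48 h, then viability read by MTT. IC50 (50% cell death) obtained by non-linear regression to a sigmoidal dose-response function; mean ± SD of three independent experiments.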
(Formazan colour is commonly taken as a measure of viable cells.)

For test [2], the system named is MDA-MB-231. Kind of test: Induction of cell cycle arrest in human MDA-MB-231 cells assessed as accumulation at G1 phase at 8 uM after 48 hrs by propidium iodide staining based flow cytometry. In kind it is functional. The procedure, abridged: (§1)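 After 48 h of compound exposure, MDA-MB-231 cells were fixed, stained with propidium iodide and analysed by flow cytometry, with at least 3000 cells per population. Phase fractions (<G1, G1, S, G2/M, >G2) were compared with DMSO vehicle controls. Values are mean ± SD of 4 independent cell samples.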
(A flow cytometer gives signals particle by particle.)

Test [3] concerns MDA-MB-231. The test can be described thus: Induction of cell cycle arrest in human MDA-MB-231 cells assessed as accumulation at S phase at 8 uM after 48 hrs by propidium iodide staining based flow cytometry. In kind it is functional. The procedure, abridged:
as §1

The test system of test [4] is MDA-MB-231. The test can be described thus: Induction of cell cycle arrest in human MDA-MB-231 cells assessed as accumulation at G2/M phase at 8 uM after 48 hrs by propidium iodide staining based flow cytometry. In kind it is functional. The procedure, abridged:
as §1

For test [5], the system named is MDA-MB-231. The test can be described thus: Induction of cell cycle arrest in human MDA-MB-231 cells assessed as < G1 DNA content at 8 uM after 48 hrs by propidium iodide staining based flow cytometry. In kind it is functional. Put shortly:
as §1

In test [6] the test system is MDA-MB-231. Kind of test: Induction of cell cycle arrest in human MDA-MB-231 cells assessed as >G2 DNA content at 8 uM after 48 hrs by propidium iodide staining based flow cytometry. It counts as functional. The procedure, abridged: as §1
Test [7] deals with MDA-MB-231. The test can be described thus: Induction of cell cycle arrest in human MDA-MB-231 cells assessed as accumulation at G2/M phase at 15 uM after 48 hrs by propidium iodide staining based flow cytometry. In kind it is functional. The procedure, abridged:
as §1

The test system of test [8] is MDA-MB-231. Kind of test: Induction of cell cycle arrest in human MDA-MB-231 cells assessed as reduction in accumulation at G1 phase at 15 uM after 48 hrs by propidium iodide staining based flow cytometry. It counts as functional. Put shortly: as §1
Test [9] has as its system MDA-MB-231. The test can be described thus: Induction of cell cycle arrest in human MDA-MB-231 cells assessed as reduction in accumulation at S phase at 15 uM after 48 hrs by propidium iodide staining based flow cytometry. In kind it is functional. Put shortly:
as §1

Test [10] has as its system MDA-MB-231. Kind of test: Induction of cell cycle arrest in human MDA-MB-231 cells assessed as < G1 DNA content at 15 uM after 48 hrs by propidium iodide staining based flow cytometry. It counts as functional. Put shortly:
as §1

Test [11] has as its system MDA-MB-231. The test can be described thus: Induction of cell cycle arrest in human MDA-MB-231 cells assessed as >G2 DNA content at 15 uM after 48 hrs by propidium iodide staining based flow cytometry. It counts as functional. The procedure, abridged:
as §1

In general, IC50 refers to the concentration that gives 50% inhibition. For the compound `Clc1nc(Cl)c2scc(Br)c2n1`, 5.9 µM corresponded to half-maximal inhibition in the test on MDA-MB-231 [1] (IC50). The outcome in the test with MDA-MB-231 [2], with MDA-MB-231 [3], in the test on MDA-MB-231 [4], in the test on MDA-MB-231 [5] and in the test on MDA-MB-231 [6] was inactive.

With `Clc1nc(Cl)c2sccc2n1`, the midpoint of inhibition in the test on MDA-MB-231 [1], the IC50, lay at 9 µM. Moreover, the Activity in the test on MDA-MB-231 [7] is reported as above 70%. Besides, the outcome in the test with MDA-MB-231 [8] and with MDA-MB-231 [9] was Active. Moreover, the outcome in the test with MDA-MB-231 [10] and in the test with MDA-MB-231 [11] was inactive.
